In ChEMBL document CHEMBL4308858 (Eur J Med Chem, 2018):
pIC50: −log10 of the molar value. Active and inactive are the calls of the source. The calls are words filed in the database; no cut-off is given here.

Columns and labels:
BXPC-3 [1] = assay: Cytotoxicity against human BxPC3 cells assessed as reduction in cell viability after 48 hrs by MTS assay; type: functional, cell-based
Summary of the method: (§1)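 PC3, MCF7 and BxPC3 cells grown in RPMI1640 with 10% FBS, plated and held 24 h in 2% FBS medium. At about 20% confluency, compound added at 0.01–30 µM for 48 h, with medium and compound replaced every 24 h. MTS reagent applied for 1 h and formazan absorbance read at 490 nm; mean ± S.E., n = 3.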

PC-3 [2] = assay: Cytotoxicity against human PC3 cells assessed as reduction in cell viability after 48 hrs by MTS assay; type: functional, cell-based; summary of the method: as §1
[3] = molecular target: T1, Anoctamin-1 (Homo sapiens) (UniProt Q5XXA6); assay: Inhibition of ANO1 (unknown origin) expressed in FRT cells assessed as reduction in ATP-induced chloride current after 20 mins by electrophysiological assay; type: cell-based
T1 sequence (whole entry): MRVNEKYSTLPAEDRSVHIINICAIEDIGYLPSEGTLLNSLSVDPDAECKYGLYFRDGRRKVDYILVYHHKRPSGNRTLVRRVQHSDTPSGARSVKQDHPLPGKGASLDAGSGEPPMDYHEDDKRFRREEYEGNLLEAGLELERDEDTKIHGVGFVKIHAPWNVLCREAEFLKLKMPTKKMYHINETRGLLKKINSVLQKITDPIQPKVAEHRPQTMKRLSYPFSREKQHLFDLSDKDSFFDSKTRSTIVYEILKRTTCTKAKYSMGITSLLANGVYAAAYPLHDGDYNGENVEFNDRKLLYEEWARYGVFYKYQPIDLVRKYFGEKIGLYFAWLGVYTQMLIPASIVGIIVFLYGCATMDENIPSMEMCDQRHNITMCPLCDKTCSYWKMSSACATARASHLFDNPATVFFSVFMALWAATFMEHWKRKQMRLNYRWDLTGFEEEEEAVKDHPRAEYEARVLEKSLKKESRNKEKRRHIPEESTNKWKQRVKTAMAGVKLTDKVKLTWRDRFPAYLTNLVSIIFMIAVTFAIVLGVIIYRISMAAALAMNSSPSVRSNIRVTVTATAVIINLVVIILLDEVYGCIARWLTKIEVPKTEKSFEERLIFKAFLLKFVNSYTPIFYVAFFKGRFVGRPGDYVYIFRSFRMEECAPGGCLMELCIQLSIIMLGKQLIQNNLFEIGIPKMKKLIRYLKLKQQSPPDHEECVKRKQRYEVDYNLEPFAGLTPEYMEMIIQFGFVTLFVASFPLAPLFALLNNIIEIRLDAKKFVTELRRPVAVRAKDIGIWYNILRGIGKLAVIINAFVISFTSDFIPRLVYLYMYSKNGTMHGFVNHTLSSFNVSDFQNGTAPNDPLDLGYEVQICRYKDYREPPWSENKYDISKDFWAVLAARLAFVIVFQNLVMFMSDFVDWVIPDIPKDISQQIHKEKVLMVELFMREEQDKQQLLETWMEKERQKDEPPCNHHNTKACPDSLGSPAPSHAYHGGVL

MCF7 [4] = assay: Cytotoxicity against human MCF7 cells assessed as reduction in cell viability after 48 hrs by MTS assay; type: functional, cell-based; summary of the method: as §1
Homo sapiens [5] = species on record: Homo sapiens; assay: Selectivity for ANO1 (unknown origin) over ANO2 (unknown origin)
PC-3 [6] = assay: Inhibition of ANO1 protein expression level in human PC3 cells at 3 to 10 uM after 24 hrs by Western blot analysis; type: functional, cell-based
Summary of the method: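 PC3 cells exposed to compound for 24 h and lysed in NP-40/deoxycholate buffer with protease and phosphatase inhibitors. Lysate cleared at 15000 g, resolved on 4–12% Tris-glycine gel and transferred to PVDF. Blocked in 4% milk/TBST, probed with anti-ANO1 (1:500) then anti-rabbit secondary (1:2000), and detected by ECL.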

Anoctamin-2 = molecular target: T2, Anoctamin-2 (Homo sapiens, UniProt Q9NQ90); assay: Inhibition of YFP-fused ANO2 (unknown origin) expressed in FRT cells after 20 mins by fluorescence quenching method; type: cell-based; settings: for pIC50: read-out: IC50
T2 sequence (Q9NQ90 whole entry): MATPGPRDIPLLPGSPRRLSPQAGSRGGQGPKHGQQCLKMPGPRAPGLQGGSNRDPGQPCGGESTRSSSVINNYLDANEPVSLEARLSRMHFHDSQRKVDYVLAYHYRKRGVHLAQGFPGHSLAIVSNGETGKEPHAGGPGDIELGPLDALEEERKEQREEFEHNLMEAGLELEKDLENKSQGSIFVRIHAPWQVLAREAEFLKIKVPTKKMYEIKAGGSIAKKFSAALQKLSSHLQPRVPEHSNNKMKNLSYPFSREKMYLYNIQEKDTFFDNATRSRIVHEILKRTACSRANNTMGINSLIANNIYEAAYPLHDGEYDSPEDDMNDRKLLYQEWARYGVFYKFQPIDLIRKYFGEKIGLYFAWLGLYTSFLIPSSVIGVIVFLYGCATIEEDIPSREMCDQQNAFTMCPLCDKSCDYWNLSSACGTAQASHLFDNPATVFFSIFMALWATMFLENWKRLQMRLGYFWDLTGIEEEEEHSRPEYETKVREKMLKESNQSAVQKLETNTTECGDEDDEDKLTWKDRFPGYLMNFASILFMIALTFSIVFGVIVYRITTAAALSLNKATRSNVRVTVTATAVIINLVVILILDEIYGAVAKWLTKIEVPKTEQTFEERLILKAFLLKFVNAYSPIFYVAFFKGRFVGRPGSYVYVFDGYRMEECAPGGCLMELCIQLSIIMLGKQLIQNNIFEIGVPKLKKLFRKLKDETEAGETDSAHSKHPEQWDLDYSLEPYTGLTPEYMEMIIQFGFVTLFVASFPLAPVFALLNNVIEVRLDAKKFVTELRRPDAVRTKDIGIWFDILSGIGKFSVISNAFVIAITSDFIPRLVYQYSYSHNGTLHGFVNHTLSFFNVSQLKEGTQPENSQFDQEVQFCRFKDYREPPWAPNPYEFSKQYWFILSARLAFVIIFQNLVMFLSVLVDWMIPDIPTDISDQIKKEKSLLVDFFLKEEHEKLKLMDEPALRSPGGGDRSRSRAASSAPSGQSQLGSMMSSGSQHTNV

ANO2 (Anoctamin-2) = molecular target: T3, ANO2 (Anoctamin-2) (Homo sapiens, UniProt Q9NQ90); assay: Inhibition of YFP-fused ANO2 (unknown origin) expressed in FRT cells after 20 mins by fluorescence quenching method relative to untreated control; type: cell-based; parameters: concentration or dose not given beside the values; settings: FRT cells expressing YFP-fused ANO2
T3 sequence (Q9NQ90 whole entry): T2 sequence (Q9NQ90 whole entry)
Summary of the method: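 FRT cells stably co-expressing YFP-H148Q/I152L/F46L and ANO1 or ANO2, seeded 2×10^4 per well and grown 48 h. After PBS washes, compound given for 20 min. At 2 s, 70 mM I⁻ solution containing 200 µM ATP added; fluorescence read every 0.4 s for 6 s. Inhibition taken from initial slope of quenching; mean ± S.E., n = 3.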

[7] = molecular target: Cystic fibrosis transmembrane conductance regulator (Homo sapiens, UniProt P13569); assay: Inhibition of wild type human CFTR expressed in FRT cells assessed as reduction in forskolin-induced chloride current at 30 to 100 uM after 20 mins by electrophysiological assay; type: cell-based
Cystic fibrosis transmembrane conductance regulator, sequence (P13569 whole entry): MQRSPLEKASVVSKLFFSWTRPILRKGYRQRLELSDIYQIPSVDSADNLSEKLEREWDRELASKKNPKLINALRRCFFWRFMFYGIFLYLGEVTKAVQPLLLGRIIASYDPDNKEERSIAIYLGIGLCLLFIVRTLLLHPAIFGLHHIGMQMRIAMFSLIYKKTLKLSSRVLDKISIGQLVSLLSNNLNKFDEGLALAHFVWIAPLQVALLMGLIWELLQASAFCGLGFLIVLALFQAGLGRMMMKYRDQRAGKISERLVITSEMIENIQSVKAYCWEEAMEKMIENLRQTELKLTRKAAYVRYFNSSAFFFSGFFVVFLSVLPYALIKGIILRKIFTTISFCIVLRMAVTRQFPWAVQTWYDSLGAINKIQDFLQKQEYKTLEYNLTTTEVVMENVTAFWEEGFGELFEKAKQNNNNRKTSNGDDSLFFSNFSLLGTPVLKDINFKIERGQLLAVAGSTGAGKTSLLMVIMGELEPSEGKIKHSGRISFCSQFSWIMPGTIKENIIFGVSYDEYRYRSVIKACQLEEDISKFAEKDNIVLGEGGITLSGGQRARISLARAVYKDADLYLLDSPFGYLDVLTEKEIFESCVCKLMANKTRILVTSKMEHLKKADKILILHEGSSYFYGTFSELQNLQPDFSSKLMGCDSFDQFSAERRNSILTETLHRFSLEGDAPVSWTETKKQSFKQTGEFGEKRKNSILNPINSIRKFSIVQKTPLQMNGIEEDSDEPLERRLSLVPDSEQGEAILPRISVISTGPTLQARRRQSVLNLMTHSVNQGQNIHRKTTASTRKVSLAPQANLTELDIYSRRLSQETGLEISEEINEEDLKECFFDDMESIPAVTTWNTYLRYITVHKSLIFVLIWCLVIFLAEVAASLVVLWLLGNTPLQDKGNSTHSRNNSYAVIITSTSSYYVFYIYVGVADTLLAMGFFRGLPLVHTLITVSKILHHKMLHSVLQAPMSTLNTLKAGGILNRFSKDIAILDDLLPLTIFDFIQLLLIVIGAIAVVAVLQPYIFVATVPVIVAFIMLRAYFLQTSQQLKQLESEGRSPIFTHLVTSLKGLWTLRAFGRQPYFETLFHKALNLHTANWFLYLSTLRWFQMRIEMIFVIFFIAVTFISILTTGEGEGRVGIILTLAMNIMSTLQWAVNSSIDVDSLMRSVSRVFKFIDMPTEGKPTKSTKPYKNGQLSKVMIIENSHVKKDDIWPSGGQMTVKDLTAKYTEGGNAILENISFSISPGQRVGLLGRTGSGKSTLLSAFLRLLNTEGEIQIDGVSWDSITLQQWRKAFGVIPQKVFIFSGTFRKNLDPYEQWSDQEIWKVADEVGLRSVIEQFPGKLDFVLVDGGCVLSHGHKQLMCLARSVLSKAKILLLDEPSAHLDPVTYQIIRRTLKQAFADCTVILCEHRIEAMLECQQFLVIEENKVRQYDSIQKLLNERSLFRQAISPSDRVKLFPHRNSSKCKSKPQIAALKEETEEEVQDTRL
Summary of the method: (§2)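 Ussing chamber, FRT monolayers expressing ANO1, ANO2 or human WT-CFTR. Basolateral side permeabilised with amphotericin B (250 µg/mL) in HCO3⁻-buffered solution, pH 7.4; apical side half-Cl⁻ (65 mM NaCl replaced by gluconate). Run at 37 °C under 95% O2/5% CO2. Compound applied apically for 20 min, then ANO1/2 activated with 100 µM ATP or CFTR with 20 µM forskolin. Apical current recorded; n = 3–6.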

Homo sapiens [8] = species on record: Homo sapiens; assay: Selectivity for ANO1 (unknown origin) over wild type human CFTR
[9] = Half life in rat plasma at 5 uM by LC-MS/MS analysis; type: ADME, cell-free
Summary of the method: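 Compound at 5 µM final in rat plasma, shaken at 37 °C and sampled at 0, 30, 60, 120 and 240 min. Reaction stopped with three volumes of ice-cold acetonitrile and protein spun out. Supernatant analysed by LC-MS/MS on a C18 column with formic acid/water–ACN mobile phase. Percent parent remaining taken from peak areas; n = 3.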

Anoctamin-1 = molecular target: T4, Anoctamin-1 (Homo sapiens, UniProt Q5XXA6); assay: Inhibition of YFP-fused ANO1 (unknown origin) expressed in FRT cells after 20 mins by fluorescence quenching method; type: cell-based; settings: for pIC50: read-out: IC50
T4 sequence (Q5XXA6 whole entry): T1 sequence (whole entry)

MCF7 [10] = assay: Cytotoxicity against human MCF7 cells assessed as reduction in cell viability at 10 uM after 48 hrs by MTS assay; type: functional, cell-based; summary of the method: as §1
PC-3 [11] = assay: Cytotoxicity against human PC3 cells assessed as reduction in cell viability at 10 uM after 48 hrs by MTS assay; type: functional, cell-based; summary of the method: as §1
BXPC-3 [12] = assay: Cytotoxicity against human BxPC3 cells assessed as reduction in cell viability at 10 uM after 48 hrs by MTS assay; type: functional, cell-based; summary of the method: as §1
[13] = molecular target: CFTR (cystic fibrosis transmembrane conductance regulator) (Homo sapiens, UniProt P13569); assay: Inhibition of wild type human CFTR expressed in FRT cells assessed as reduction in forskolin-induced chloride current at 10 uM after 20 mins by electrophysiological assay; type: cell-based; settings: FRT cells expressing wild type human CFTR; summary of the method: as §2
CFTR (cystic fibrosis transmembrane conductance regulator), sequence (P13569 whole entry): as above

Compound: Cc1cc(Cl)ccc1OCC(=O)N/N=C/c1ccccc1OC(F)(F)F
- Activity (BXPC-3 [1]): Dose-dependent effect
- Activity (PC-3 [2]): Dose-dependent effect
- inhibition [3]: Dose-dependent effect
- Activity (MCF7 [4]): Dose-dependent effect
- Selectivity ratio (Homo sapiens [5]): > 1000
- inhibition (PC-3 [6]): Active
- IC50 (Anoctamin-2): Not Active
- inhibition at 20 min (ANO2 (Anoctamin-2)): < 20%
- inhibition (INH) [7]: Not Active
- Selectivity ratio (Homo sapiens [8]): > 1000
- half-life at 5 µM [9]: 1.73 h

Compound: Cc1cc(Cl)ccc1OCc1nnc(-c2cccc(F)c2)o1
- pIC50 (Anoctamin-1): < 4.00
- pIC50 (Anoctamin-2): < 4.00

Compound: Cc1cc(Cl)ccc1OCC(=O)N/N=C/c1ccccc1C(F)(F)F
- IC50 (Anoctamin-2): Not Active
- inhibition at 20 min (ANO2 (Anoctamin-2)): < 20%

Compound: Cc1cc(Cl)ccc1OC(F)(F)C(=O)N/N=C/c1ccccc1OC(F)(F)F
- pIC50 (Anoctamin-1): < 4.00
- pIC50 (Anoctamin-2): < 4.00

Compound: Cc1cc(Cl)ccc1OCC(=O)N/N=C/c1ccccc1F
- pIC50 (Anoctamin-1): 6.05
- IC50 (Anoctamin-2): Not Active
- inhibition at 20 min (ANO2 (Anoctamin-2)): < 20%

Compound: COc1ccccc1-c1nnc(-c2cc3cc(Cl)ccc3o2)o1
- pIC50 (Anoctamin-1): < 4.00
- pIC50 (Anoctamin-2): < 4.00

Compound: Cc1cc(Cl)ccc1OCC(=O)N/N=C/c1ccccn1
- pIC50 (Anoctamin-2): < 4.00

Compound: COc1cccc(/C=N/NC(=O)COc2ccc(Cl)cc2C)c1
- pIC50 (Anoctamin-1): < 4.00
- IC50 (Anoctamin-2): Not Active
- inhibition at 20 min (ANO2 (Anoctamin-2)): < 20%

Compound: Cc1cc(Cl)ccc1OCc1nnc(-c2ccccc2OC(F)(F)F)o1
- pIC50 (Anoctamin-1): < 4.00
- IC50 (Anoctamin-2): Not Active
- inhibition at 20 min (ANO2 (Anoctamin-2)): < 20%

Compound: Cc1cc(Cl)ccc1OCc1nnc(-c2ccccc2F)o1
- pIC50 (Anoctamin-2): < 4.00

Compound: Cc1cc(Cl)ccc1OCC(=O)N/N=C/c1cccc(F)c1
- pIC50 (Anoctamin-1): < 4.00
- IC50 (Anoctamin-2): Not Active
- inhibition at 20 min (ANO2 (Anoctamin-2)): < 20%

Compound: Cc1cc(Cl)ccc1OC(C)(C)C(=O)N/N=C/c1ccccc1OC(F)(F)F
- IC50 (Anoctamin-1): Not Active
- pIC50 (Anoctamin-2): < 4.00

Compound: Cc1cc(Cl)ccc1OCc1nnc(-c2cccc(OC(F)(F)F)c2)o1
- pIC50 (Anoctamin-1): < 4.00
- IC50 (Anoctamin-2): Not Active
- inhibition at 20 min (ANO2 (Anoctamin-2)): < 20%

Compound: COc1cccc(-c2nnc(COc3ccc(Cl)cc3C)o2)c1
- pIC50 (Anoctamin-1): < 4.00
- pIC50 (Anoctamin-2): < 4.00

Compound: Cc1cc(Cl)ccc1OCc1nnc(-c2ccco2)o1
- pIC50 (Anoctamin-2): < 4.00

Compound: Cc1cc(Cl)ccc1OCc1nnc(-c2ccccc2C(F)(F)F)o1
- pIC50 (Anoctamin-1): < 4.00
- pIC50 (Anoctamin-2): < 4.00

Compound: Cc1cc(Cl)ccc1OCC(=O)N/N=C/c1cccc(OC(F)(F)F)c1
- Activity (MCF7 [10]): inactive
- pIC50 (Anoctamin-1): < 4.00
- Activity (PC-3 [11]): inactive
- IC50 (Anoctamin-2): Not Active
- inhibition at 20 min (ANO2 (Anoctamin-2)): < 20%
- Activity (BXPC-3 [12]): inactive

Compound: Cc1cc(Cl)ccc1OCC(=O)N/N=C/c1ccco1
- IC50 (Anoctamin-2): Not Active
- inhibition at 20 min (ANO2 (Anoctamin-2)): < 20%

Compound: O=C(O)c1ccc(/C=C2/SC(=S)N(c3cccc(C(F)(F)F)c3)C2=O)cc1
- inhibition at 20 min, 10 µM [13]: 100%

Compound: COc1ccccc1/C=N/NC(=O)c1cc2cc(Cl)ccc2o1
- pIC50 (Anoctamin-1): < 4.00
- pIC50 (Anoctamin-2): < 4.00

Compound: C/C(=N\NC(=O)COc1ccc(Cl)cc1C)c1ccccc1OC(F)(F)F
- pIC50 (Anoctamin-2): < 4.00

Compound: COc1ccccc1CNNC(=O)COc1ccc(Cl)cc1C
- pIC50 (Anoctamin-2): < 4.00

Compound: COc1ccccc1/C=N/NC(=O)COc1ccc(Cl)cc1C
- half-life at 5 µM [9]: 0.533 h

Compound: Cc1cc(Cl)ccc1OC(C)C(=O)N/N=C/c1ccccc1OC(F)(F)F (configuration not stated)
- pIC50 (Anoctamin-1): < 4.00
- IC50 (Anoctamin-2): Not Active

Compound: Cc1cc(Cl)ccc1OCc1nnc(-c2ccccn2)o1
- pIC50 (Anoctamin-1): < 4.00
- IC50 (Anoctamin-2): Not Active
- inhibition at 20 min (ANO2 (Anoctamin-2)): < 20%
